The source made the active and inactive calls. The rule behind the calls is not given here.
How the values were obtained:
[1] = Induction of BMP2 expression in mouse calcarial MC3T3-E1 cells stably transfected with mouse BMP2 promotor-luciferase assessed as upregulation rate at 4 uM; format: functional, cell-based
Summary of the method: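 Reporter assay in murine calvarial MC3T3-E1 cells stably carrying the mouse BMP-2 promoter fused to firefly luciferase (pGL4BMP-2). Cells grown in DMEM with 10% heat-inactivated FBS at 37 °C and 5% CO2. Test compounds at 4.0 μM; lovastatin at 0.4 μM as positive control; 0.1% DMSO as negative control. Up-regulation rate = (RLU of test − RLU of negative control)/RLU of negative control × 100.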

[2] = tested on: Mus musculus; experiment: Toxicity in SAMP6 mouse assessed as pathological changes in liver at 30 mg/kg/day, po after 3 months by histomorphology; format: organism-based; set-up: route oral; settings: in vivo
Summary of the method: (§1)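 SAMP6 mice, n = 5 per group, dosed orally at 30 mg/kg/day in 0.5% methylcellulose for 3 months. Heart, liver, spleen, lung and kidney harvested, weighed and examined histologically. Organ/body weight indexes, body weight, and 24 h water and food intake (g/g body weight) compared with vehicle controls.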

[3] = tested on: Mus musculus; experiment: Induction of bone mineral density in SAMP6 mouse assessed as left hind leg BMD at 30 mg/kg/day, po measured after 3 months; format: functional
Summary of the method: (§2)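 SAMP6 mice, 5 months old, n = 5 per group, given compound in 0.5% methylcellulose by gavage daily. Dual-energy X-ray absorptiometry under pentobarbital anaesthesia (50 mg/kg ip), animals prone, at 0, 4, 8 and 12 weeks of treatment. Regions of interest were whole body, spine and left hind leg.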

[4] = tested on: Mus musculus; experiment: Toxicity in SAMP6 mouse assessed as pathological changes in heart at 30 mg/kg/day, po after 3 months by histomorphology; format: organism-based; set-up: route oral; settings: in vivo; summary of the method: as §1
[5] = tested on: Mus musculus; experiment: Induction of bone formation in SAMP6 mouse right femora assessed as trabecular resorption surface percentage at 30 mg/kg/day, po measured after 3 months by bone histomorphometry; format: functional, Trabecula
Summary of the method: (§3)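 SAMP6 mice, 5 months old, n = 5 per group (3 male, 2 female), randomized by initial BMD. Given compound in 0.5% methylcellulose by gavage daily for 3 months. Proximal third of the right femur fixed in 4% paraformaldehyde, cut as undecalcified sections, and scored by image analysis for histomorphometry.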

[6] = tested on: Mus musculus; experiment: Toxicity in SAMP6 mouse assessed as pathological changes in lung at 30 mg/kg/day, po after 3 months by histomorphology; format: organism-based; set-up: route oral; settings: in vivo; summary of the method: as §1
[7] = tested on: Mus musculus; experiment: Toxicity in SAMP6 mouse assessed as pathological changes in kidney at 30 mg/kg/day, po after 3 months by histomorphology; format: organism-based; set-up: route oral; settings: in vivo; summary of the method: as §1
[8] = tested on: Mus musculus; experiment: Induction of bone mineral density in SAMP6 mouse assessed as whole body BMD at 10 mg/kg/day, po measured after 1 month; format: functional, organism-based; settings: 30 mg/kg, in the assay text read “30 mg/kg/day” for “10 mg/kg/day”; summary of the method: as §2
[9] = tested on: Mus musculus; experiment: Induction of bone formation in SAMP6 mouse right femora assessed as average osteoid width at 30 mg/kg/day, po measured after 3 months by bone histomorphometry; format: functional; summary of the method: as §3
[10] = tested on: Mus musculus; experiment: Induction of bone formation in SAMP6 mouse right femora assessed as trabecular bone volume percentage at 30 mg/kg/day, po measured after 3 months by bone histomorphometry; format: functional, Trabecula; summary of the method: as §3
[11] = tested on: Mus musculus; experiment: Toxicity in SAMP6 mouse assessed as change in 24 hrs food consumption at 30 mg/kg/day, po after 3 months; format: organism-based; set-up: route oral; settings: in vivo; summary of the method: as §1
[12] = tested on: Mus musculus; experiment: Induction of BMP2 expression in SAMP6 mouse bone marrow stroma at 30 mg/kg/day, po after 3 months by immunohistochemical analysis; format: functional, organism-based
Summary of the method: (§4)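 SAMP6 mice, 5 months old, male and female, n = 5 per group (3 male, 2 female). Dosed by gavage with compound suspended in 0.5% methylcellulose daily for 3 months; the vehicle group received methylcellulose only. Proximal third of the left femur fixed in 4% neutral paraformaldehyde for 24 h, decalcified in 10% EDTA at 4 °C for 4 weeks, then frozen-sectioned at 5 μm. Stained with rabbit polyclonal anti-BMP-2 and an alkaline phosphatase secondary. BMP-2-positive area was taken as a percentage of bone tissue area, averaged over five fields below the epiphyseal plate.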

[13] = tested on: Mus musculus; experiment: Induction of bone mineral density in SAMP6 mouse assessed as whole body BMD at 30 mg/kg/day, po measured after 3 months; format: functional; summary of the method: as §2
[14] = tested on: Mus musculus; experiment: Induction of bone formation in SAMP6 mouse right femora assessed as trabecular formation surface percentage at 30 mg/kg/day, po measured after 3 months by bone histomorphometry; format: functional, Trabecula; summary of the method: as §3
[15] = tested on: Mus musculus; experiment: Induction of bone mineral density in SAMP6 mouse assessed as whole body BMD at 30 mg/kg/day, po measured after 2 months; format: functional, organism-based; summary of the method: as §2
[16] = tested on: Mus musculus; experiment: Toxicity in SAMP6 mouse assessed as pathological changes in spleen at 30 mg/kg/day, po after 3 months by histomorphology; format: organism-based; set-up: route oral; settings: in vivo; summary of the method: as §1
[17] = tested on: Mus musculus; experiment: Induction of bone mineral density in SAMP6 mouse assessed as spine BMD at 30 mg/kg/day, po measured after 3 months; format: functional; summary of the method: as §2
[18] = tested on: Mus musculus; experiment: Toxicity in SAMP6 mouse assessed as increase in body weight at 30 mg/kg/day, po after 3 months; format: organism-based; set-up: route oral; settings: in vivo; summary of the method: as §1
[19] = tested on: Mus musculus; experiment: Induction of BMP2 expression in SAMP6 mouse osteoblast at 10 mg/kg/day, po after 3 months by immunohistochemical analysis; format: functional, organism-based; summary of the method: as §4
[20] = tested on: Mus musculus; experiment: Induction of BMP2 expression in SAMP6 mouse cartilage cells at 30 mg/kg/day, po after 3 months by immunohistochemical analysis; format: functional, organism-based; summary of the method: as §4
[21] = Toxicity in po dosed Kunming mouse assessed as mortality treated for 3 days measured after 17 days; format: organism-based; settings: in vivo
Summary of the method: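 Male and female Kunming mice (18-21 g), six per group (three males, three females), were dosed orally at 500 or 700 (mg/kg)/day for 3 days. They were closely watched for deaths over the 3 dosing days and the following 14 days (17 days in total).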

[22] = tested on: Mus musculus; experiment: Induction of BMP2 expression in SAMP6 mouse osteoblast at 30 mg/kg/day, po after 3 months by immunohistochemical analysis; format: functional, organism-based; summary of the method: as §4
[23] = tested on: Mus musculus; experiment: Induction of bone mineral density in SAMP6 mouse assessed as whole body BMD at 10 mg/kg/day, po measured after 2 months; format: functional, organism-based; settings: 30 mg/kg, in the assay text read “30 mg/kg/day” for “10 mg/kg/day”; summary of the method: as §2
[24] = tested on: Mus musculus; experiment: Toxicity in SAMP6 mouse assessed as change in 24 hrs water consumption at 30 mg/kg/day, po after 3 months; format: organism-based; set-up: route oral; settings: in vivo; summary of the method: as §1

SMILES: CCOC(=O)c1cc2cc(C(=O)OC)ccc2s1
- Activity [1]: 49.8%

SMILES: COC(=O)c1ccc2sc(C(C)=O)cc2c1
- Activity [1]: 41.4%

SMILES: CCOC(=O)c1ccc2sc(C(=O)/C=C/c3ccccc3)cc2c1
- Activity [1]: 12.6%

SMILES: CC(=O)c1cc2ccccc2o1
- Activity [1]: 33.5%

SMILES: CCOC(=O)c1cc2c(Cl)cccc2s1
- Activity [1]: -0.6%

SMILES: O=C(/C=C/c1ccccc1Cl)c1cc2ccccc2o1
- Activity [1]: 1.8%

SMILES: O=C(/C=C/c1ccccc1Cl)c1cc2ccccc2s1
- Activity [1]: 2%

SMILES: O=C(/C=C/c1ccccc1)c1cc2ccccc2s1
- Activity [1]: 15.4%

SMILES: C[S+]([O-])CC(=O)c1cc2ccccc2s1 (stereo not drawn)
- Activity [2]: Non-toxic
- Activity [3]: 0.05 g/cm2
- Activity [4]: Non-toxic
- Activity [5]: 6.45%
- Activity [6]: Non-toxic
- Activity [7]: Non-toxic
- Activity [8]: Active
- Activity [9]: 5.85 µm
- Activity [10]: 5.95%
- Activity [11]: Non-toxic
- Activity [1]: 19.7%
- Activity [12]: Active
- Activity [13]: 0.072 g/cm2
- Activity [14]: 5.13%
- Activity [15]: Active
- Activity [16]: Non-toxic
- Activity [17]: 0.09 g/cm2
- Activity [18]: Non-toxic
- Activity [19]: Active
- Activity [20]: inactive
- LD50 at 408 h [21]: > 700 mg/kg
- Activity [22]: Active
- Activity [23]: Active
- Activity [24]: Non-toxic

SMILES: CCOC(=O)c1cc2ccccc2o1
- Activity [1]: 7.1%

SMILES: CS(=O)(=O)CC(=O)c1cc2cc3c(cc2s1)OCO3
- Activity [1]: -9.3%

SMILES: CCOC(=O)c1ccc2sc(C(=O)/C=C/c3ccccc3Cl)cc2c1
- Activity [1]: 24%

SMILES: C[S+]([O-])CC(=O)c1cc2c(Cl)cccc2s1 (stereo not drawn)
- Activity [1]: 18.5%

SMILES: CCOC(=O)c1cc2cccc(F)c2o1
- Activity [1]: -18.1%

SMILES: C[S+]([O-])CC(=O)c1cc2ccccc2o1 (stereo not drawn)
- Activity [1]: 3.9%
